Data from ChEMBL document CHEMBL1140759, “Synthesis, anti-Toxoplasma gondii and antimicrobial activities of benzaldehyde 4-phenyl-3-thiosemicarbazones and 2-[(phenylmethylene)hydrazono]-4-oxo-3-phenyl-5-thiazolidineacetic acids” (Bioorg Med Chem, 2008).

Columns and labels:
Toxoplasma gondii [1] = assay: Antiparasitic activity against Toxoplasma gondii infected african green monkey Vero cells at 2 mM assessed as infected cells; format: functional
In short: (§1)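 Vero cells were infected with RH-strain tachyzoites (5:1 parasite:cell) for 1 h, washed with PBS, and grown 24 h at 37 °C in medium 199 with 5% FCS. Compound was then added for 24 h. Cells were fixed with Bouin's, stained with Giemsa, and at least 400 cells were counted by light microscopy for the percentage infected. Hydroxyurea and sulfadiazine served as references.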

Toxoplasma gondii [2] = assay: Antiparasitic activity against Toxoplasma gondii infected african green monkey Vero cells at 8 mM assessed as infected cells; format: functional; in short: as §1
Toxoplasma gondii [3] = assay: Inhibition of intracellular parasite Toxoplasma gondii; format: functional, organism-based
In short: (§2)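 Infected Vero cultures were exposed to compound at 0.01–30 mM for 24 h, in triplicate per assay. IC50 for infected cells and intracellular parasites was derived by non-linear regression, using trypan blue exclusion.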

Vero = assay: Inhibition of uninfected african green monkey Vero cells; format: cell-based; settings: Chlorocebus sabaeus
Toxoplasma gondii [4] = assay: Antiparasitic activity against Toxoplasma gondii infected african green monkey Vero cells at 5 mM assessed as infected cells; format: functional; in short: as §1
Toxoplasma gondii [5] = assay: Inhibition of Toxoplasma gondii infected in african green monkey Vero cells; format: functional, organism-based; in short: as §2
Toxoplasma gondii [6] = assay: Antiparasitic activity against Toxoplasma gondii infected african green monkey Vero cells at 0.1 mM assessed as infected cells; format: functional; in short: as §1
Toxoplasma gondii [7] = assay: Antiparasitic activity against Toxoplasma gondii infected african green monkey Vero cells at 20 mM assessed as infected cells; format: functional; in short: as §1
Candida albicans = assay: Antimicrobial activity against Candida albicans at 300 ug/disc; format: functional; settings: read-out: IZ
In short: (§3)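 Disc diffusion on agar plates inoculated with a standardized microbial suspension, with paper discs carrying known compound amounts. DMSO-only discs served as negative controls, and chloramphenicol, rifampicin (bacteria) or nistatin (fungi) as references. The read-out is the mean inhibition zone diameter in mm. Each run was done three times and repeated if results differed.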

Candida [8] = assay: Antimicrobial activity against Candida sp. IMUR4249 at 300 ug/disc; format: functional; settings: read-out: IZ; in short: as §3
Staphylococcus aureus = assay: Antimicrobial activity against Staphylococcus aureus at 300 ug/disc; format: functional; settings: read-out: IZ; in short: as §3
Escherichia coli = assay: Antimicrobial activity against Escherichia coli at 300 ug/disc; format: functional; settings: read-out: IZ; in short: as §3
Saccharomyces cerevisiae = assay: Antimicrobial activity against Saccharomyces cerevisiae at 300 ug/disc; format: functional; settings: read-out: IZ; in short: as §3
[9] = tested on: Mycobacterium tuberculosis; assay: Antimicrobial activity against Mycobacterium tuberculosis at 300 ug/disc; format: functional; settings: read-out: IZ
In short: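 Agar disc diffusion: paper discs loaded with compound placed on agar plates seeded with a standardised microbial suspension. DMSO-only discs served as negative control. Chloramphenicol and rifampicin (bacteria) or nistatin (fungi) gave reference zones. Read-out was mean zone of inhibition diameter (mm). Each experiment was run three times and repeated if results differed.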

Mycolicibacterium phlei = assay: Antimicrobial activity against Mycobacterium phlei at 300 ug/disc; format: functional; settings: read-out: IZ; in short: as §3
Micrococcus luteus = assay: Antimicrobial activity against Micrococcus luteus at 300 ug/disc; format: functional; settings: read-out: IZ; in short: as §3
Enterococcus faecalis = assay: Antimicrobial activity against Streptococcus faecalis at 300 ug/disc; format: functional; settings: read-out: IZ; in short: as §3
Candida [10] = assay: Antimicrobial activity against Candida sp. IMUR720 at 300 ug/disc; format: functional; settings: read-out: IZ; in short: as §3
[11] = tested on: Mycolicibacterium smegmatis; assay: Antimicrobial activity against Mycobacterium smegmatis at 300 ug/disc; format: functional; settings: read-out: IZ; in short: as §3
Candida [12] = assay: Antimicrobial activity against Candida sp. IMUR1224 at 300 ug/disc; format: functional; settings: read-out: IZ; in short: as §3
Klebsiella pneumoniae = assay: Antimicrobial activity against Klebsiella pneumoniae at 300 ug/disc; format: functional; settings: read-out: IZ; in short: as §3
Bacillus subtilis = assay: Antimicrobial activity against Bacillus subtilis at 300 ug/disc; format: functional; settings: read-out: IZ; in short: as §3

Structure (SMILES)	Activity (Toxoplasma gondii [1]) [%]	Activity (Toxoplasma gondii [2]) [%]	IC50 (Toxoplasma gondii [3]) [µM]	IC50 (Vero) [µM]	Activity (Toxoplasma gondii [4]) [%]	IC50 (Toxoplasma gondii [5]) [µM]	Activity (Toxoplasma gondii [6]) [%]	Activity (Toxoplasma gondii [7]) [%]	also measured
NC(=O)NO [HYDROXYUREA]	22.78	7.37	100	1000	10.4	500	58.23	0	–
Cc1ccc(/C=N/NC(=S)Nc2ccccc2)cc1	36.78	2.96	3000	8000	27.84	4000	51.08	0	–
O=C(O)CC1S/C(=N\N=C\c2cccc(Cl)c2)N(c2ccccc2)C1=O (stereo not given)	34.8	0	2000	10000	33.5	3000	53.74	0	zone of inhibition at 300 µg/disc (Candida albicans): < 7 mm; zone of inhibition at 300 µg/disc (Candida [8]): 11 mm; zone of inhibition at 300 µg/disc (Staphylococcus aureus): < 7 mm; zone of inhibition at 300 µg/disc (Escherichia coli): < 7 mm; zone of inhibition at 300 µg/disc (Saccharomyces cerevisiae): < 7 mm; zone of inhibition at 300 µg/disc [9]: < 7 mm; zone of inhibition at 300 µg/disc (Mycolicibacterium phlei): < 7 mm; zone of inhibition at 300 µg/disc (Micrococcus luteus): 16 mm; zone of inhibition at 300 µg/disc (Enterococcus faecalis): 12 mm; zone of inhibition at 300 µg/disc (Candida [10]): < 7 mm; zone of inhibition at 300 µg/disc [11]: < 7 mm; zone of inhibition at 300 µg/disc (Candida [12]): < 7 mm; zone of inhibition at 300 µg/disc (Klebsiella pneumoniae): < 7 mm; zone of inhibition at 300 µg/disc (Bacillus subtilis): < 7 mm
CC(C)(C)c1cc(/C=N/NC(=S)Nc2ccccc2)cc(C(C)(C)C)c1O	64.07	6.42	4000	10000	30.51	5000	63.44	0	–
COc1cc(/C=N/NC(=S)Nc2ccccc2)ccc1O	19.7	2.6	100	6000	19.3	1000	80.05	0	–
CN(C)c1ccc(/C=N/NC(=S)Nc2ccccc2)cc1	35.81	13.46	1000	6000	18.14	2000	76.14	0	–
COc1cccc(/C=N/NC(=S)Nc2ccccc2)c1	34.82	5.9	1000	5000	9.7	2000	53.6	0	–
S=C(N/N=C/c1ccc(Cl)cc1Cl)Nc1ccccc1	33.28	12.08	1000	6000	31.32	2000	49.33	0	–
Fc1ccccc1/C=N/NC(=S)Nc1ccccc1	28.13	29.29	1000	4000	14.32	1500	91.5	0	–
COc1ccc(/C=N/N=C2\SC(CC(=O)O)C(=O)N2c2ccccc2)cc1 (stereo not given)	4.51	0	–	6000	5.9	500	27.32	0	zone of inhibition at 300 µg/disc (Candida albicans): 15 mm; zone of inhibition at 300 µg/disc (Candida [8]): 16 mm; zone of inhibition at 300 µg/disc (Staphylococcus aureus): < 7 mm; zone of inhibition at 300 µg/disc (Escherichia coli): < 7 mm; zone of inhibition at 300 µg/disc (Saccharomyces cerevisiae): < 7 mm; zone of inhibition at 300 µg/disc [9]: < 7 mm; zone of inhibition at 300 µg/disc (Mycolicibacterium phlei): < 7 mm; zone of inhibition at 300 µg/disc (Micrococcus luteus): 16 mm; zone of inhibition at 300 µg/disc (Enterococcus faecalis): < 7 mm; zone of inhibition at 300 µg/disc (Candida [10]): < 7 mm; zone of inhibition at 300 µg/disc [11]: < 7 mm; zone of inhibition at 300 µg/disc (Candida [12]): < 7 mm; zone of inhibition at 300 µg/disc (Klebsiella pneumoniae): < 7 mm; zone of inhibition at 300 µg/disc (Bacillus subtilis): 11 mm
S=C(N/N=C/c1ccc(Cl)cc1)Nc1ccccc1	34.8	21.05	1500	10000	38.7	7000	70.01	0	–
COc1cc(/C=N/NC(=S)Nc2ccccc2)cc(OC)c1OC	72.04	23.17	2000	10000	24.32	3000	76.37	0	–
Cc1cccc(/C=N/NC(=S)Nc2ccccc2)c1	39.82	22.72	2000	5000	26.86	5000	66.23	0	–
COc1ccc(/C=N/NC(=S)Nc2ccccc2)cc1	29.39	12.36	1000	6000	19	2000	50.43	0	–
COc1ccc(/C=N/NC(=S)Nc2ccccc2)c(OC)c1	41.44	3.6	2000	5000	9.2	2000	73	1.49	–
COc1cc(/C=N/N=C2\SC(CC(=O)O)C(=O)N2c2ccccc2)ccc1O (stereo not given)	41.96	0	1000	100	3.5	3000	46.02	0	zone of inhibition at 300 µg/disc (Candida albicans): < 7 mm; zone of inhibition at 300 µg/disc (Staphylococcus aureus): < 7 mm; zone of inhibition at 300 µg/disc (Escherichia coli): < 7 mm; zone of inhibition at 300 µg/disc (Saccharomyces cerevisiae): < 7 mm; zone of inhibition at 300 µg/disc [9]: < 7 mm; zone of inhibition at 300 µg/disc (Mycolicibacterium phlei): < 7 mm; zone of inhibition at 300 µg/disc (Micrococcus luteus): < 7 mm; zone of inhibition at 300 µg/disc (Enterococcus faecalis): < 7 mm; zone of inhibition at 300 µg/disc (Candida [10]): < 7 mm; zone of inhibition at 300 µg/disc [11]: < 7 mm; zone of inhibition at 300 µg/disc (Candida [12]): < 7 mm; zone of inhibition at 300 µg/disc (Klebsiella pneumoniae): < 7 mm; zone of inhibition at 300 µg/disc (Bacillus subtilis): < 7 mm
Fc1ccc(/C=N/NC(=S)Nc2ccccc2)cc1	35.2	19.83	1000	10000	28	2000	46.59	0	–
S=C(N/N=C/c1ccccc1)Nc1ccccc1	77.82	13.52	4000	5000	31.83	5000	82.5	0	–
Cc1ccc(/C=N/N=C2\SC(CC(=O)O)C(=O)N2c2ccccc2)cc1 (stereo not given)	1.23	0	50	1000	0	100	39.2	0	zone of inhibition at 300 µg/disc (Staphylococcus aureus): < 7 mm; zone of inhibition at 300 µg/disc (Escherichia coli): < 7 mm; zone of inhibition at 300 µg/disc [9]: < 7 mm; zone of inhibition at 300 µg/disc (Mycolicibacterium phlei): < 7 mm; zone of inhibition at 300 µg/disc (Micrococcus luteus): 16 mm; zone of inhibition at 300 µg/disc (Enterococcus faecalis): 12 mm; zone of inhibition at 300 µg/disc [11]: < 7 mm; zone of inhibition at 300 µg/disc (Klebsiella pneumoniae): < 7 mm; zone of inhibition at 300 µg/disc (Bacillus subtilis): < 7 mm
S=C(N/N=C/c1cccc(Cl)c1)Nc1ccccc1	60.69	24.49	3000	10000	52.06	7000	44.52	0	–
S=C(N/N=C/c1ccc(Cl)c(Cl)c1)Nc1ccccc1	38.02	4.54	2000	6000	21.96	5000	49.18	0	–
Nc1ccc(S(=O)(=O)Nc2ncccn2)cc1 [SULFADIAZINE]	48.71	6.84	3000	8000	29.55	3000	53.84	0	–
